Source: ChEMBL document CHEMBL3808334, “Synthesis and in vitro evaluation of novel triazine analogues as anticancer agents and their interaction studies with bovine serum albumin” (Eur J Med Chem, 2016)

Tests used:
NCI-H522 [1] = assay: Growth inhibition of human NCI-H522 cells assessed as cell growth at 10^-8 M incubated for 48 hrs by sulforhodamine B assay; assay type: functional; conditions: NCI-H522, 48 h, read-out: Activity
SK-MEL-28 = assay: Growth inhibition of human SK-MEL-28 cells incubated for 48 hrs by sulforhodamine B assay; assay type: functional; conditions: SK-MEL-28, 48 h
Method in brief: (§1)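 Cells were plated at 5,000–40,000 per well according to doubling time and preincubated 24 h at 37 °C in 5% CO2; time-zero plates were then TCA-fixed. Five concentrations (10-fold or ½-log dilutions, DMSO stock) were incubated 48 h. Cells were TCA-fixed, stained with 0.4% SRB and read at 515 nm. GI50 was taken where [(Ti−Tz)/(C−Tz)]×100 = 50.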

NCI-H460 = assay: Growth inhibition of human NCI-H460 cells assessed as cell growth at 10^-6 M incubated for 48 hrs by sulforhodamine B assay; assay type: functional; conditions: NCI-H460, 48 h, read-out: Activity
[2] = Growth inhibition of human TK10 cells assessed as cell growth at 10^-4 M incubated for 48 hrs by sulforhodamine B assay; assay type: functional; conditions: TK-10, 48 h, read-out: Activity
[3] = Growth inhibition of human SKOV3 cells assessed as cell growth at 10^-6 M incubated for 48 hrs by sulforhodamine B assay; assay type: functional; conditions: SK-OV-3, 48 h, read-out: Activity
[4] = Growth inhibition of human PC3 cells assessed as cell growth at 10^-7 M incubated for 48 hrs by sulforhodamine B assay; assay type: functional; conditions: PC-3, 48 h, read-out: Activity
[5] = Growth inhibition of human UACC62 cells assessed as cell growth at 10^-6 M incubated for 48 hrs by sulforhodamine B assay; assay type: functional; conditions: UACC-62, 48 h, read-out: Activity
Malme-3M = assay: Growth inhibition of human MALME-3M cells incubated for 48 hrs by sulforhodamine B assay; assay type: functional; method in brief: as §1
A549 [6] = assay: Growth inhibition of human A549/ATCC cells assessed as cell growth at 10^-5 M incubated for 48 hrs by sulforhodamine B assay; assay type: functional; conditions: A549, 48 h, read-out: Activity
Method in brief: (§2)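 Five-dose assay: five concentrations from 10-fold or ½-log serial dilutions. Cells are plated at 5,000–40,000 per well according to doubling time, grown 24 h, then exposed 48 h at 37 °C, 5% CO₂. Fixed with cold 50% TCA (final addition) for 60 min at 4 °C and stained with 0.4% SRB in 1% acetic acid. Bound dye is solubilized in 10 mM Tris base and read at 515 nm. GI₅₀ is where [(Ti−Tz)/(C−Tz)]×100 = 50, with a time-zero plate as Tz.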

[7] = Growth inhibition of human SNB19 cells assessed as cell growth at 10^-8 M incubated for 48 hrs by sulforhodamine B assay; assay type: functional; conditions: SNB-19, 48 h, read-out: Activity
KM12 [8] = assay: Growth inhibition of human KM12 cells assessed as cell growth at 10 uM incubated for 48 hrs by sulforhodamine B assay; assay type: functional; conditions: KM12, 48 h, read-out: Activity
[9] = Growth inhibition of human LOXIMVI cells assessed as cell growth at 10 uM incubated for 48 hrs by sulforhodamine B assay; assay type: functional; conditions: LOX IMVI, read-out: Activity
[10] = Growth inhibition of human prostate cancer cells incubated for 48 hrs by sulforhodamine B assay; assay type: functional; conditions: Cancer cell lines; for CC50: read-out: LC50 (the source's name)
NCI-H322M = assay: Growth inhibition of human NCI-H322M cells assessed as cell growth at 10^-6 M incubated for 48 hrs by sulforhodamine B assay; assay type: functional; conditions: read-out: Activity
NCI-H522 [11] = assay: Growth inhibition of human NCI-H522 cells assessed as cell growth at 10^-5 M incubated for 48 hrs by sulforhodamine B assay; assay type: functional; conditions: NCI-H522, 48 h, read-out: Activity
[12] = Growth inhibition of human MOLT4 cells assessed as cell growth at 10^-6 M incubated for 48 hrs by sulforhodamine B assay; assay type: functional; conditions: MOLT-4, 48 h, read-out: Activity
NCI-H522 [13] = assay: Growth inhibition of human NCI-H522 cells assessed as cell growth at 10 uM incubated for 48 hrs by sulforhodamine B assay; assay type: functional; conditions: NCI-H522, 48 h, read-out: Activity
MDA-MB-435 = assay: Growth inhibition of human MDA-MB-435 cells assessed as cell growth at 10^-7 M incubated for 48 hrs by sulforhodamine B assay; assay type: functional; conditions: MDA-MB-435, 48 h, read-out: Activity
A549 [14] = assay: Growth inhibition of human A549/ATCC cells assessed as cell growth at 10^-8 M incubated for 48 hrs by sulforhodamine B assay; assay type: functional; conditions: A549, 48 h, read-out: Activity; method in brief: as §2
[15] = Growth inhibition of human TK10 cells assessed as cell growth at 10^-5 M incubated for 48 hrs by sulforhodamine B assay; assay type: functional; conditions: TK-10, 48 h, read-out: Activity
A549 [16] = assay: Growth inhibition of human A549/ATCC cells assessed as cell growth at 10^-6 M incubated for 48 hrs by sulforhodamine B assay; assay type: functional; conditions: A549, 48 h, read-out: Activity; method in brief: as §2
[17] = Growth inhibition of human LOXIMVI cells assessed as cell growth at 10^-8 M incubated for 48 hrs by sulforhodamine B assay; assay type: functional; conditions: LOX IMVI, read-out: Activity
U-251 = assay: Growth inhibition of human U251 cells assessed as cell growth at 10^-8 M incubated for 48 hrs by sulforhodamine B assay; assay type: functional; conditions: U-251, 48 h, read-out: Activity
[18] = Growth inhibition of human breast cancer cells incubated for 48 hrs by sulforhodamine B assay; assay type: functional; conditions: Cancer cell lines; for CC50: read-out: LC50 (the source's name)
KM12 [19] = assay: Growth inhibition of human KM12 cells assessed as cell growth at 10^-5 M incubated for 48 hrs by sulforhodamine B assay; assay type: functional; conditions: KM12, 48 h, read-out: Activity
[20] = Growth inhibition of human renal cancer cells incubated for 48 hrs by sulforhodamine B assay; assay type: functional; conditions: Cancer cell lines; for CC50: read-out: LC50 (the source's name)
[21] = Growth inhibition of human SW620 cells assessed as cell growth at 10^-6 M incubated for 48 hrs by sulforhodamine B assay; assay type: functional; conditions: SW-620, 48 h, read-out: Activity
Albumin = Albumin (Bos taurus, UniProt P02769); assay: Binding affinity to bovine serum albumin assessed as red shift in emission intensity up to 20 uM by fluorescence spectroscopic analysis relative to control; assay type: ADME; conditions: cattle, isolated protein
Albumin, sequence (P02769 whole entry): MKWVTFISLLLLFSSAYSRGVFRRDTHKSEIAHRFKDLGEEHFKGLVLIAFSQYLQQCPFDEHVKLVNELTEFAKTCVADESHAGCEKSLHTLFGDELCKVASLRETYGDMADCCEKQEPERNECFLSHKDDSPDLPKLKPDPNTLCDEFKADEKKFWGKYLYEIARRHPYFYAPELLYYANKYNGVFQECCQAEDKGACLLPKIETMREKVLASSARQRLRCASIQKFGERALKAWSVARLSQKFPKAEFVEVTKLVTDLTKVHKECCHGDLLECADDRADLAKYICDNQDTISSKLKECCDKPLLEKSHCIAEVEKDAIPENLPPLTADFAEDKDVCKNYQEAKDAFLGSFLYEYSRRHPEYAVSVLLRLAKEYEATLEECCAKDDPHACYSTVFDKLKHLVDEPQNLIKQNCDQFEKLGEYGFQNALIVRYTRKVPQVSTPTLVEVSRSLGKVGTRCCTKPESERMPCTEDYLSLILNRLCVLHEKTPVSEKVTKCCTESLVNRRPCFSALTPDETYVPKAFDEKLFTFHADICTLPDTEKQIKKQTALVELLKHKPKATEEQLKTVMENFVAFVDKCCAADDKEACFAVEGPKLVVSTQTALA
Method in brief: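 Fluorescence titration of 10 µM BSA in 0.1 M phosphate buffer pH 7.4 with compound at 0–20 µM, diluted from DMSO stocks. Excitation 280 nm, slit 10 nm, 1 cm quartz cell, 300 K. Changes in the 350 nm Trp emission, new bands near 370–373 nm and isoemissive points are read against BSA alone.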

A549 [22] = assay: Growth inhibition of human A549/ATCC cells assessed as cell growth at 10^-4 M incubated for 48 hrs by sulforhodamine B assay; assay type: functional; conditions: A549, 48 h, read-out: Activity
786-0 = assay: Growth inhibition of human 786-0 cells assessed as cell growth at 10^-7 M incubated for 48 hrs by sulforhodamine B assay; assay type: functional; conditions: 786-0, 48 h, read-out: Activity; method in brief: as §2
[23] = read-out: LC50 (the source's name)
[24] = read-out: pLC50 (the source's name) (converted)

What does the source list for `Clc1ccc(-c2nc(Nc3ccc(-c4nc5ccccc5[nH]4)cc3)nc(N3CCOCC3)n2)cc1`?
growth at 0.01 µM (NCI-H522 [1]): 100%; GI50 (SK-MEL-28; read-out: GI50): 1.6 µM; TGI (SK-MEL-28; read-out: TGI): 3.22 µM; GI50 (SK-MEL-28; read-out: pGI50 (converted)): 1.58 µM; TGI (SK-MEL-28; read-out: pTGI (converted)): 3.24 µM; growth at 1 µM (NCI-H460): -45%; growth at 100 µM [2]: -67%; growth at 1 µM [3]: 102%; growth at 0.1 µM [4]: 101%; growth at 1 µM [5]: -53%; GI50 (Malme-3M; read-out: GI50): 2.1 µM; TGI (Malme-3M; read-out: TGI): 3.86 µM; GI50 (Malme-3M; read-out: pGI50 (converted)): 2.09 µM; TGI (Malme-3M; read-out: pTGI (converted)): 3.89 µM; growth at 10 µM (A549 [6]): -81%; growth at 0.01 µM [7]: 102%; growth at 10 µM (KM12 [8]): -91.3%; growth at 10 µM [9]: -93%; GI50 [10]: 0.41 µM; TGI [10]: 1.49 µM; CC50 [10]: 4.33 µM; growth at 1 µM (NCI-H322M): 2%; growth at 10 µM (NCI-H522 [11]): -76%; growth at 1 µM [12]: -29%; growth at 10 µM (NCI-H522 [13]): -73.9%; growth at 0.1 µM (MDA-MB-435): 98%; growth at 0.01 µM (A549 [14]): 96%; growth at 10 µM [15]: -96%; growth at 1 µM (A549 [16]): 40%; growth at 0.01 µM [17]: 97%; growth at 0.01 µM (U-251): 99%; GI50 [18]: 0.62 µM; TGI [18]: 1.86 µM; CC50 [18]: > 100 µM; growth at 10 µM (KM12 [19]): -81%; GI50 [20]: 1.11 µM; TGI [20]: 2.25 µM; CC50 [20]: 5.6 µM; growth at 1 µM [21]: -72%; Activity (Albumin): 22 nm; growth at 100 µM (A549 [22]): -53%; growth at 0.1 µM (786-0): 92%

Which results are given for `c1ccc2[nH]c(-c3ccc(Nc4nc(N5CCCCC5)nc(N5CCOCC5)n4)cc3)nc2c1`?
growth at 0.01 µM (NCI-H522 [1]): 89%; GI50 (SK-MEL-28; read-out: GI50): 1.8 µM; CC50 (SK-MEL-28; [23]): 8.97 µM; TGI (SK-MEL-28; read-out: TGI): 4.02 µM; GI50 (SK-MEL-28; read-out: pGI50 (converted)): 1.82 µM; CC50 (SK-MEL-28; [24]): 8.91 µM; TGI (SK-MEL-28; read-out: pTGI (converted)): 3.98 µM; growth at 1 µM (NCI-H460): 98%; growth at 100 µM [2]: -32%; growth at 1 µM [3]: 102%; growth at 0.1 µM [4]: 98%; growth at 1 µM [5]: 92%; GI50 (Malme-3M; read-out: GI50): 1.87 µM; CC50 (Malme-3M; [23]): 6.81 µM; TGI (Malme-3M; read-out: TGI): 3.57 µM; GI50 (Malme-3M; read-out: pGI50 (converted)): 1.86 µM; CC50 (Malme-3M; [24]): 6.76 µM; TGI (Malme-3M; read-out: pTGI (converted)): 3.55 µM; growth at 10 µM (A549 [6]): 2%; growth at 0.01 µM [7]: 101%; growth at 10 µM (KM12 [8]): 14.3%; growth at 10 µM [9]: -77.1%; GI50 [10]: 3.67 µM; TGI [10]: 9.13 µM; CC50 [10]: > 100 µM; growth at 1 µM (NCI-H322M): 93%; growth at 10 µM (NCI-H522 [11]): -24%; growth at 1 µM [12]: 97%; growth at 10 µM (NCI-H522 [13]): 9.25%; growth at 0.1 µM (MDA-MB-435): 95%; growth at 0.01 µM (A549 [14]): 94%; growth at 10 µM [15]: -4%; growth at 1 µM (A549 [16]): 101%; growth at 0.01 µM [17]: 96%; growth at 0.01 µM (U-251): 99%; GI50 [18]: 2.36 µM; TGI [18]: 6.72 µM; CC50 [18]: 92.7 µM; growth at 10 µM (KM12 [19]): -2%; GI50 [20]: 2.46 µM; TGI [20]: 11.8 µM; CC50 [20]: 8.29 µM; growth at 1 µM [21]: 96%; Activity (Albumin): 25 nm; growth at 100 µM (A549 [22]): -12%; growth at 0.1 µM (786-0): 97%
